The values below come from PubChem BioAssay.

Molecules are shown by their SMILES. Activity calls are given as the source filed them.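 Rule for the calls, unless noted: active = viability loss from added drug above about 55%, and viability with drug at most 40%, in both replicates (limit read from the data, passing the limit was not always enough); inconclusive = both conditions met in only one replicate; inactive = neither replicate meets both conditions.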

By viability is commonly meant a read-out of living cells in per cent, often relative to untreated cells. The term inhibition denotes the change of the read-out against control, counted positive when it falls.

Assay [1] can be described thus: reducers of endogenous Her2 protein level, primary screen, SKBR3 breast tumor cells, AlphaScreen, ATP viability (AID 461;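 active = Her2 level under about 52% in both replicate screens, with viability over 70% of control, limit read from the data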;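 for Her2 level: lower value means less Her2 protein in the cells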;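 for viability: percent of carrier control wells set as 100% viability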). As to conditions: 18-24 h, measured here: SKBR3 viability, ATP luminescence, at 10 µM. On the technique in general: Bead proximity is the source of the signal in Alpha formats.
Assay [2] addresses Receptor tyrosine-protein kinase erbB-2 (Homo sapiens) (UniProt P04626). The description is as above. As to conditions: 18-24 h, at 10 µM, stronger effect = lower value.
The nature of assay [3]: SK-BR-3 cell growth inhibitors, pilot screen, 24 h, human (AID 572;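 active = viability at or below 10% of carrier control in both of two separate runs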;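 note: compound exposure lasted between 18 and 24 h rather than exactly 24 h; 100% = carrier-treated control wells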). As to conditions: SK-BR-3 viability, CellTiter-Glo luminescence, at 10 µM, stronger effect = lower value.
The nature of assay [4]: HUVEC growth inhibition – cell-based, human, primary screen (AID 575;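 active = viability at or below 30% in both replicate assays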;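 note: 100% = median of untreated cell wells with 0.1% DMSO on each plate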). As to conditions: HUVEC proliferation, CellTiter-Glo luminescence, 72 h; at 10 µM; stronger effect = lower value. The method in brief: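 Timing: 72 h treatment at 37 °C; material: HUVEC primary cells; technique: CellTiter-Glo luminescence measuring cellular ATP; controls: vehicle and MePR control wells; measure: percent of median DMSO-control luminescence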
For orientation: In ATP-based viability assays light output follows the ATP content of the culture.

The nature of assay [5]: growth inhibitors of H69AR lung tumor, primary screen, human, duplicate replicates (AID 580;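 active = viability at or under a set limit in both replicates, limit being median viability minus 3 SD, cut at about 48% in these data, passing the limit was not always enough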;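 note: 100% = mean luminescence of untreated wells and 0% = no signal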). As to conditions: H69AR lung tumor cells viability, ATP luminescence, 72 h; at 10 µM; stronger effect = lower value.
Assay [6] is described as follows: reversal of MRP1-mediated doxorubicin resistance, pilot screen, H69AR cells, doxorubicin co-treatment (AID 601). The note with it: CellTiter-Glo, 72 h, at 10 µM; for differential viability (reversal): stronger effect = higher value.
The nature of assay [7]: 384-well plate pilot, post-Golgi transport modulator project, inhibition of yeast transport mutant growth (AID 636; in the data active = inhibition above about 31%). The note with it: absorbance 615 nm, about 18 h, stronger effect = higher value.
Assay [8] is described as follows: growth suppression of yeast trafficking mutant, preliminary HTS, modulators of trafficking downstream of Golgi apparatus project, 1536-format plate, OD 615 nm (AID 637; in the data active = inhibition above about 30%). The note with it: yeast transport mutant growth, absorbance 615 nm, 18 h; stronger effect = higher value.
[9] abbreviates: H69AR cells + 2 uM doxorubicin, measured here: viability with 2 uM doxorubicin, stronger effect = lower value.
Setting [10] is: H69AR cells, compound alone cytotoxicity.

Receptor tyrosine-protein kinase erbB-2 (Homo sapiens), sequence (P04626 whole entry, looked up): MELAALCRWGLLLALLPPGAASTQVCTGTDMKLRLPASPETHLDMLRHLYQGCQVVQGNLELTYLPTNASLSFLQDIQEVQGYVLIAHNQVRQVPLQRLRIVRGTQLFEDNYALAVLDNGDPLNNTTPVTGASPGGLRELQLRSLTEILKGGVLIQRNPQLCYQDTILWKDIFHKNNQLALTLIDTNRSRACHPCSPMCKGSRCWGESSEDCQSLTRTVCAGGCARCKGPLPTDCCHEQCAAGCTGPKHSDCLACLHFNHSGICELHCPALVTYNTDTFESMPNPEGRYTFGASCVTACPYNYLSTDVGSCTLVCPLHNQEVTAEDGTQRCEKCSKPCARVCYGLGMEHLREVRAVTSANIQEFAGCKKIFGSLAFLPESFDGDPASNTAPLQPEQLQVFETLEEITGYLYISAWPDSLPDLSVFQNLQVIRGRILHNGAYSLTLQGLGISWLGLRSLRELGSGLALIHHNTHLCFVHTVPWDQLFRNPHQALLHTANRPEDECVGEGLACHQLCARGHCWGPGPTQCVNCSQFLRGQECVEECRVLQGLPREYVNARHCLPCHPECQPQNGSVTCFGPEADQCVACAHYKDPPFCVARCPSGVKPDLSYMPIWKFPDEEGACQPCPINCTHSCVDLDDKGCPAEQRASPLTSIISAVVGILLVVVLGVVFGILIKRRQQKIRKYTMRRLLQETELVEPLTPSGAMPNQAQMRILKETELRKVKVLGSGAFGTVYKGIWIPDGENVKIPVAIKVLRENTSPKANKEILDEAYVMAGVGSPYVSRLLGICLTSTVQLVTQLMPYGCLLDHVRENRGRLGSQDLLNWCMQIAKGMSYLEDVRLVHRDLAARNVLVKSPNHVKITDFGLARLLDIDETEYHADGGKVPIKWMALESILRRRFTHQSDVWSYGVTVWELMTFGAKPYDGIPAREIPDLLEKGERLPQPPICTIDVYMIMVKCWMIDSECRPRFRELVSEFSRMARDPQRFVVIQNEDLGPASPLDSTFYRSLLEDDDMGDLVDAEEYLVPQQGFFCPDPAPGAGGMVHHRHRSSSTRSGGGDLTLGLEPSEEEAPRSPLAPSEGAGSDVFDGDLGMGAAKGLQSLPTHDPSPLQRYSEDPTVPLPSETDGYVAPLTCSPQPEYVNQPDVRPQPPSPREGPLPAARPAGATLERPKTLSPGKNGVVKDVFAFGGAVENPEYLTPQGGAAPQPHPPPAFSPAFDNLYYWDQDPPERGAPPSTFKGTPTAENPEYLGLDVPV

Turning to `CCOc1cc(CN2CCN(C(=O)c3ccco3)CC2)ccc1OC`, the viability in assay [1] is 79.5%; in assay [3] it was 79.5% (inactive); in assay [4] it was 88.7% (inactive); in assay [5], 89.5% (inactive); in assay [6] (setting [9]), 87.9%; in assay [6] (setting [10]), 89.5%. The Her2 level in assay [2] was 102% (inactive). Further, the differential viability (reversal) in assay [6] (H69AR cells + 2 uM doxorubicin) was 1.51% (inactive). Moreover, the inhibition was -2.69% (inactive) in assay [7] and 0.83% (inactive) in assay [8].

`CC1(C)Cc2c(c(N3CCOCC3)nc3sc(C#N)c(N)c23)CS1`: the viability is 92% in assay [1]; 92% (inactive) in assay [3]; 85.2% (inactive) in assay [4]; 83.3% (inactive) in assay [5]; 84.5% in assay [6] (setting [9]); 83.3% in assay [6] (setting [10]). The Her2 level in assay [2] is 122% (inactive). Also, in assay [6] (H69AR cells + 2 uM doxorubicin), the differential viability (reversal) is -1.22% (inactive). Besides, the inhibition was 0.9% (inactive) in assay [7] and -8.67% (inactive) in assay [8].

Take `CN(C)/C=N/c1ncnc2c1cnn2-c1ccc(C(F)(F)F)cn1`: the viability in assay [1] is 108%; in assay [3], 108% (inactive); in assay [4], 104% (inactive); in assay [5] it was 81.8% (inactive); in assay [6] (setting [9]) it was 82.3%; in assay [6] (setting [10]), 81.8%. Further, the Her2 level in assay [2] is 100% (inactive). Also, the differential viability (reversal) in assay [6] (H69AR cells + 2 uM doxorubicin) is -0.51% (inactive). Also, the inhibition in assay [7] is -4.42% (inactive); in assay [8], -4.29% (inactive).

For `O=C(Nc1cccc(Cl)c1)N1CCN(c2ncccn2)CC1`, the viability in assay [1] was 100%; in assay [3], 100% (inactive); in assay [4], 124% (inactive); in assay [5] it was 104% (inactive); in assay [6] (setting [9]), 86.7%; in assay [6] (setting [10]) it was 104%. Further, the Her2 level in assay [2] was 94.5% (inactive). In assay [6] (H69AR cells + 2 uM doxorubicin), the differential viability (reversal) is 17.4% (inactive). Further, the inhibition in assay [7] is 0.27% (inactive); in assay [8] it was -6.51% (inactive).

Regarding `CC(=O)NCCn1ccc2ccccc21`, the viability in assay [1] was 117%; in assay [3], 117% (inactive); in assay [4], 96.4% (inactive); in assay [5], 91.7% (inactive); in assay [6] (setting [9]), 95.5%; in assay [6] (setting [10]), 91.7%. For the same compound, the Her2 level in assay [2] is 106% (inactive). In addition, the differential viability (reversal) in assay [6] (H69AR cells + 2 uM doxorubicin) was -3.84% (inactive). Besides, the inhibition in assay [7] was -4.13% (inactive); in assay [8], 3.93% (inactive).

Turning to `COc1cccc(CNC(=O)CCn2c(=O)oc3ccccc32)c1`, the viability is 77.5% in assay [1]; 77.5% (inactive) in assay [3]; 94.7% (inactive) in assay [4]; 86.4% (inactive) in assay [5]; 89.4% in assay [6] (setting [9]); 86.4% in assay [6] (setting [10]). In assay [2], the Her2 level is 94.5% (inactive). In addition, in assay [6] (H69AR cells + 2 uM doxorubicin), the differential viability (reversal) is -3.03% (inactive). The inhibition was -5.92% (inactive) in assay [7] and -1.82% (inactive) in assay [8].

Take `Cc1nc(SCC(=O)Nc2ccccc2C(F)(F)F)c2c(=O)n(C)c(=O)n(C)c2n1`: the viability was 87% in assay [1]; 87% (inactive) in assay [3]; 80.3% (inactive) in assay [4]; 74% (inactive) in assay [5]; 76.3% in assay [6] (setting [9]); 74% in assay [6] (setting [10]). In addition, in assay [2], the Her2 level is 85% (inactive). Also, the differential viability (reversal) in assay [6] (H69AR cells + 2 uM doxorubicin) is -2.32% (inactive). In addition, the inhibition in assay [7] is -3.87% (inactive); in assay [8] it was 3.61% (inactive).

`COc1ccc2c(c1)C(C)=CC(C)(C)N2C(=O)CSc1nnc(-c2ccc(C)cc2)o1`: the viability in assay [1] was 98.5%; in assay [3], 98.5% (inactive); in assay [4], 53.2% (inactive); in assay [5], 93.9% (inactive); in assay [6] (setting [9]) it was 91.8%; in assay [6] (setting [10]) it was 93.9%. Moreover, the Her2 level in assay [2] is 99% (inactive). Also, in assay [6] (H69AR cells + 2 uM doxorubicin), the differential viability (reversal) was 2.13% (inactive). In addition, the inhibition was 31% (active) in assay [7] and -1% (inactive) in assay [8].

In the case of `O=c1c2nnn(Cc3ccccc3)c2ncn1-c1ccccc1`, the viability was 103% in assay [1]; 103% (inactive) in assay [3]; 111% (inactive) in assay [4]; 108% (inactive) in assay [5]; 103% in assay [6] (setting [9]); 108% in assay [6] (setting [10]). Besides, in assay [2], the Her2 level was 90.5% (inactive). Moreover, the differential viability (reversal) in assay [6] (H69AR cells + 2 uM doxorubicin) is 5.12% (inactive). In addition, the inhibition in assay [7] is -6.27% (inactive); in assay [8] it was 4.1% (inactive).

For `CCCN(C(=O)CSc1nnc(-c2ccoc2C)n1N)C1CCS(=O)(=O)C1` (stereo not given), the viability in assay [1] was 86.5%; in assay [3], 86.5% (inactive); in assay [4] it was 79.7% (inactive); in assay [5], 94.8% (inactive); in assay [6] (setting [9]), 86.9%; in assay [6] (setting [10]), 94.8%. Moreover, the Her2 level in assay [2] is 88.5% (inactive). Moreover, the differential viability (reversal) in assay [6] (H69AR cells + 2 uM doxorubicin) was 7.94% (inactive). The inhibition is -2.6% (inactive) in assay [7] and 2.13% (inactive) in assay [8].

Take `O=C(Cn1c(=O)[nH]n(-c2ccccc2)c1=O)N1CCCc2ccccc21`: the viability in assay [1] is 116%; in assay [3], 116% (inactive); in assay [4], 82.1% (inactive); in assay [5], 93.7% (inactive); in assay [6] (setting [9]), 85%; in assay [6] (setting [10]), 93.7%. Also, the Her2 level in assay [2] was 96% (inactive). In addition, the differential viability (reversal) in assay [6] (H69AR cells + 2 uM doxorubicin) is 8.74% (inactive). Besides, the inhibition is -5.73% (inactive) in assay [7] and -4.92% (inactive) in assay [8].

`Cc1cccc2cc(COC(=O)C(C)(C)C)c(=O)[nH]c12`: the viability was 95.5% in assay [1]; 95.5% (inactive) in assay [3]; 108% (inactive) in assay [4]; 97.6% (inactive) in assay [5]; 95% in assay [6] (setting [9]); 97.6% in assay [6] (setting [10]). Besides, the Her2 level in assay [2] is 91.5% (inactive). Also, in assay [6] (H69AR cells + 2 uM doxorubicin), the differential viability (reversal) is 2.58% (inactive). In addition, the inhibition in assay [7] is 0.13% (inactive); in assay [8], 5.17% (inactive).

As to `COc1ccc2[nH]c(=O)c(CN(CCO)S(=O)(=O)c3ccc4c(c3)OCCO4)cc2c1`, the viability in assay [1] is 85%; in assay [3], 85% (inactive); in assay [4], 99.8% (inactive); in assay [5], 94% (inactive); in assay [6] (setting [9]), 87%; in assay [6] (setting [10]), 94%. Moreover, in assay [2], the Her2 level was 97.5% (inactive). Also, the differential viability (reversal) in assay [6] (H69AR cells + 2 uM doxorubicin) was 6.97% (inactive). In addition, the inhibition in assay [7] was -5.07% (inactive); in assay [8] it was -2.3% (inactive).

As for `Clc1cccc(Nc2c3c(nc4ncnn24)CCC3)c1`, the viability was 94.5% in assay [1]; 94.5% (inactive) in assay [3]; 93% (inactive) in assay [4]; 83.8% (inactive) in assay [5]; 89.2% in assay [6] (setting [9]); 83.8% in assay [6] (setting [10]). Besides, the Her2 level in assay [2] is 82.5% (inactive). The differential viability (reversal) in assay [6] (H69AR cells + 2 uM doxorubicin) is -5.48% (inactive). For the same compound, the figures for the inhibition in assay [7] and in assay [8] were 1.82% (inactive) and 9.84% (inactive), respectively.
